Assay results taken from ChEMBL document CHEMBL1137537, “Novel oxotremorine-related heterocyclic derivatives: Synthesis and in vitro pharmacology at the muscarinic receptor subtypes” (Bioorg Med Chem, 2007).

How the values were obtained:
[1] = target: T1, Muscarinic acetylcholine receptor M5 (Homo sapiens, UniProt P08912); assay: Displacement of [3H]QNB from human muscarinic M5 receptor expressed in CHO cells; assay type: cell-based
T1 sequence (P08912 whole entry): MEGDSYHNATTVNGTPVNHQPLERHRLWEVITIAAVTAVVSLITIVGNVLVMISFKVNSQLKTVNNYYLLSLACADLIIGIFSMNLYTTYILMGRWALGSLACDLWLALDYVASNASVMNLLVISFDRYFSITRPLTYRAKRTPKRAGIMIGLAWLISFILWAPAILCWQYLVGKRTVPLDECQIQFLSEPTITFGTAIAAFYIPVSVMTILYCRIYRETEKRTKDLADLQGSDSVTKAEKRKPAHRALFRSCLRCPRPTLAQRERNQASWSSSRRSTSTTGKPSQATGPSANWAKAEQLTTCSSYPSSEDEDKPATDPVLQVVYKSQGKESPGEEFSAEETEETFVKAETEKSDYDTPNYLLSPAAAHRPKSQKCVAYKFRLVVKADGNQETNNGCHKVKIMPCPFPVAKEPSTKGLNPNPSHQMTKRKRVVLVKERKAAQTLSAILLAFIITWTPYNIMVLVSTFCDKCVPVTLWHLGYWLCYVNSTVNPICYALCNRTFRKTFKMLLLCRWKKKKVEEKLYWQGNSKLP

[2] = target: T2, Muscarinic acetylcholine receptor M2 (Homo sapiens, UniProt P08172); assay: Displacement of [3H]QNB from human muscarinic M2 receptor expressed in CHO cells; assay type: cell-based
T2 sequence (P08172 whole entry): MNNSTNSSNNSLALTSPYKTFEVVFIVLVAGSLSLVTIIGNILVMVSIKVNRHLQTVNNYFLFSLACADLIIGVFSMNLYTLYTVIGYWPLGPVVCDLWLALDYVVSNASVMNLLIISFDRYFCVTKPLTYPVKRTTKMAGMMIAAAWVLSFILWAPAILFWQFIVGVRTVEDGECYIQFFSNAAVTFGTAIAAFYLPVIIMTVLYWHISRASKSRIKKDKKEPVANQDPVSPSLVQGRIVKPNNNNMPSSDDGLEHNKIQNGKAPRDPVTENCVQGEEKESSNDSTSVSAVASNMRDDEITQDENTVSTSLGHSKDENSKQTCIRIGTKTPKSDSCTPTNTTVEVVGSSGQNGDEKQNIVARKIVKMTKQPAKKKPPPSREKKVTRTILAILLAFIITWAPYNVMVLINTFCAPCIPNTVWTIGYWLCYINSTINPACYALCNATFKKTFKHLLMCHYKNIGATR
Outline: (§1)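 Membranes (10-50 µg protein) from stable CHO lines expressing human m2-m5, competed against 180 pM [3H]QNB in 50 mM Tris-HCl pH 7.4 with 1% DMSO; 120 min at 25 °C to equilibrium; nonspecific binding with 0.5 µM atropine; GF-C filtration, scintillation counting; IC50 by logistic fit, Ki via Cheng–Prusoff using saturation-derived KD (5–2500 pM [3H]QNB).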

[3] = target: T3, Muscarinic acetylcholine receptor M3 (Cavia porcellus, UniProt Q8VH26); assay: Agonist activity at muscarinic M3 receptor in guinea-pig ileum; assay type: functional, tissue-based
Outline: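 Guinea-pig ileal segments 2–3 cm, 1.0 g tension, 37 °C Krebs-Henseleit with carbogen, 45 min equilibration; isometric contractions to cumulative agonist concentrations; pEC50 by least-squares linear regression; mean of 6-8 experiments.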

[4] = Antagonist activity at muscarinic M1 receptor in electrically stimulated New Zealand rabbit vas deferens; assay type: functional, Oryctolagus cuniculus
Outline: (§2)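 Antagonist mode: after 30 min incubation with test compound (10 nM–100 µM), concentration–response curve to full agonist (bethanechol or McN-A-343) repeated; pKB as molar concentration giving twofold EC50 shift, Furchgott's method; mean of 6-8 experiments.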

Oryctolagus cuniculus = organism: Oryctolagus cuniculus; assay: Intrinsic activity at muscarinic M1 receptor in electrically stimulated New Zealand rabbit vas deferens relative to McN-A-343; assay type: tissue-based
Outline: (§3)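 Intrinsic activity as ratio of compound's maximal response to that of reference full agonist (McN-A-343 for vas deferens, bethanechol for atrium and ileum), from cumulative concentration–response curves; mean of 6-8 experiments.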

[5] = target: Muscarinic acetylcholine receptor M3 (Cavia porcellus) (UniProt Q8VH26); assay: Intrinsic activity at muscarinic M3 receptor in guinea-pig ileum relative to benthanechol; assay type: tissue-based; outline: as §3
[6] = target: T3, Muscarinic acetylcholine receptor M3; assay: Binding affinity to muscarinic M3 receptor in guinea-pig ileum; assay type: tissue-based
Outline: (§4)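 Apparent affinity pKD: for full agonists by receptor inactivation with phenoxybenzamine (1-10 µM, 20-30 min); for partial agonists by McKay's method comparing curves with reference full agonist; mean of 6-8 experiments.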

[7] = Antagonist activity at muscarinic M2 receptor in electrically stimulated guinea-pig left atrium; assay type: functional, Cavia porcellus, Cardiac atrium; outline: as §2
Cavia porcellus = organism: Cavia porcellus; assay: Intrinsic activity at muscarinic M2 receptor in electrically stimulated guinea-pig left atrium relative to benthanechol; assay type: tissue-based; details: Cardiac atrium; outline: as §3
[8] = target: T4, Muscarinic acetylcholine receptor M4 (Homo sapiens, UniProt P08173); assay: Displacement of [3H]QNB from human muscarinic M4 receptor expressed in CHO cells; assay type: cell-based; outline: as §1
T4 sequence (P08173 whole entry): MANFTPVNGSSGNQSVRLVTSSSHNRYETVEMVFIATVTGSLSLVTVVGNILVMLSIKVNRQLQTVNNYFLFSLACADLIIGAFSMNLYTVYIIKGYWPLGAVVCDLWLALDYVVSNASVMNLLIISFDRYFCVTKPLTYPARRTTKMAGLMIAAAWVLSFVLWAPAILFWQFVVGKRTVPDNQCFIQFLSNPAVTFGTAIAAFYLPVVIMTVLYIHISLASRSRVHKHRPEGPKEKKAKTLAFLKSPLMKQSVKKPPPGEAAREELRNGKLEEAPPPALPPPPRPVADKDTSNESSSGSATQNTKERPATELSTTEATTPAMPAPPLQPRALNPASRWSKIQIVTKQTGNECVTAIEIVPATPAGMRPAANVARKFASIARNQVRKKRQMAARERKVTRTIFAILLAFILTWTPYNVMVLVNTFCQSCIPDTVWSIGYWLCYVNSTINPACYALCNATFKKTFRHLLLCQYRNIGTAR

[9] = Agonist activity at muscarinic M1 receptor in electrically stimulated New Zealand rabbit vas deferens; assay type: functional, tissue-based; details: Oryctolagus cuniculus
[10] = target: Muscarinic acetylcholine receptor M3 (Homo sapiens, UniProt P20309); assay: Displacement of [3H]QNB from human muscarinic M3 receptor expressed in CHO cells; assay type: cell-based
[11] = Binding affinity to muscarinic M2 receptor in electrically stimulated guinea-pig left atrium; assay type: tissue-based, Cavia porcellus, Cardiac atrium; outline: as §4
[12] = target: T5, Muscarinic acetylcholine receptor M1 (Homo sapiens, UniProt P11229); assay: biochemical; assay type: cell-based, CHO
T5 sequence (P11229 whole entry): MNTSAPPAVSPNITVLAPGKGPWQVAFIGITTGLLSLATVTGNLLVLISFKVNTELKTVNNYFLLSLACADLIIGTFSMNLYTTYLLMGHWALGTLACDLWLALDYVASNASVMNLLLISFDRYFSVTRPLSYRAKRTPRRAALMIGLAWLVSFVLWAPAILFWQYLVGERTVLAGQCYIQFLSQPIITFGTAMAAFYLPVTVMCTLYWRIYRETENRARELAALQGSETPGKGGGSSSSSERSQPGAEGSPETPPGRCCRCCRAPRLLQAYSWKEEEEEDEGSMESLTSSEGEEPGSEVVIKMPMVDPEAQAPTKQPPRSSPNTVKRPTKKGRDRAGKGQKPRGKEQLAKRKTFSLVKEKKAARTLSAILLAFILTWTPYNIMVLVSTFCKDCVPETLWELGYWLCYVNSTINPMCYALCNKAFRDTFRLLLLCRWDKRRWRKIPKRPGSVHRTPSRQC

[13] = Agonist activity at muscarinic M2 receptor in electrically stimulated guinea-pig left atrium; assay type: functional, tissue-based; details: Cavia porcellus, Cardiac atrium
[14] = Binding affinity to muscarinic M1 receptor in electrically stimulated New Zealand rabbit vas deferens; assay type: tissue-based, Oryctolagus cuniculus; outline: as §4
[15] = target: Muscarinic acetylcholine receptor M3 (Cavia porcellus) (UniProt Q8VH26); assay: Antagonist activity at muscarinic M3 receptor in guinea-pig ileum; assay type: functional, tissue-based; outline: as §2

T3 sequence (Q8VH26 whole entry): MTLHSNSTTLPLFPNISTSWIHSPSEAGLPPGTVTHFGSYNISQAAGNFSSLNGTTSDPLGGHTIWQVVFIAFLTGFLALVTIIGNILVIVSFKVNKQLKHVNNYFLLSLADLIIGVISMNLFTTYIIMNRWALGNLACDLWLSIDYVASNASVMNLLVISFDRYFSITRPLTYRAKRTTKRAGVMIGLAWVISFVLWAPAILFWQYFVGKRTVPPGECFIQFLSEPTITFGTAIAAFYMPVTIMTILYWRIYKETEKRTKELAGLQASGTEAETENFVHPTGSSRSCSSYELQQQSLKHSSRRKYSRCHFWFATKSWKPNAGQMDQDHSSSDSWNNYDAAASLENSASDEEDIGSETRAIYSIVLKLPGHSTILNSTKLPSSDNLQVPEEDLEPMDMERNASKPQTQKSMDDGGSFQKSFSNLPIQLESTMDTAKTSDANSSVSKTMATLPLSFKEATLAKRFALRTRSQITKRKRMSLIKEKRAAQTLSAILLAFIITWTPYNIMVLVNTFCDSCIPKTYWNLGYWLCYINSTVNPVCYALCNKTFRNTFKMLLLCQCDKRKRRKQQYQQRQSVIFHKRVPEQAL
Sequence of Muscarinic acetylcholine receptor M3 (Cavia porcellus) (Q8VH26 1-587): as the sequence (Q8VH26 whole entry) above
Sequence of Muscarinic acetylcholine receptor M3 (Homo sapiens, UniProt P20309) (P20309 whole entry): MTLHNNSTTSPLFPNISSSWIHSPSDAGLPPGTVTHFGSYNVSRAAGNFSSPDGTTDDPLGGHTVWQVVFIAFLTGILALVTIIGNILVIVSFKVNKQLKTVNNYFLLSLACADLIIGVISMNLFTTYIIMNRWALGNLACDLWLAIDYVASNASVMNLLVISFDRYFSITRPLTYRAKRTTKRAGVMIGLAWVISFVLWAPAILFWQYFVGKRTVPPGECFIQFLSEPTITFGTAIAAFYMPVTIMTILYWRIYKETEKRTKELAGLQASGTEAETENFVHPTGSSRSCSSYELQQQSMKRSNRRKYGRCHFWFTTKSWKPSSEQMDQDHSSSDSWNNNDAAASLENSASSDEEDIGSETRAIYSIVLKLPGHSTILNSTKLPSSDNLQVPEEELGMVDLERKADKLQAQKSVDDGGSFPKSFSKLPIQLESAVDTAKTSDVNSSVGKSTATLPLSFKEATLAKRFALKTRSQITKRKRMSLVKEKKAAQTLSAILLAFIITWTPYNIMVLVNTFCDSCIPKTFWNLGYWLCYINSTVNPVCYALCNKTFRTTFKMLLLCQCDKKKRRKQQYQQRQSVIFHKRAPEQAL

Structure (SMILES): C(#CCN1CCc2ccccc21)COC1=NOCC1
- Ki [1]: > 10 µM
- Ki [2]: > 10 µM

Structure (SMILES): Cc1cc(OCC#CCN2CCCC2)no1.O=C(O)/C=C/C(=O)O
- EC50 [3]: 15.1 µM
- pKb [4]: 5.66
- Intrinsic activity (Oryctolagus cuniculus): 0
- Intrinsic activity [5]: 0.4
- Ki [1]: > 10 µM
- Kd [6]: 15.5 µM
- pKb [7]: 4.81
- Ki [2]: > 10 µM
- Intrinsic activity (Cavia porcellus): 0

Structure (SMILES): Cc1cc(OCC#CCN(C)C)no1.O=C(O)/C=C/C(=O)O
- EC50 [3]: 0.794 µM
- Ki [8]: 1.1 µM
- EC50 [9]: 3.47 µM
- Ki [10]: > 10 µM
- Intrinsic activity (Oryctolagus cuniculus): 0.6
- Intrinsic activity [5]: 1.1
- Ki [1]: > 10 µM
- Kd [6]: 39.8 µM
- pKd [11]: 3.56
- Ki [12]: > 10 µM
- Ki [2]: 3.8 µM
- Intrinsic activity (Cavia porcellus): 1
- EC50 [13]: 0.513 µM
- pKd [14]: 5.45

Structure (SMILES): C[N+]1(CC#CCN2OCCC2=O)CCc2ccccc2C1 (configuration not stated)
- Ki [1]: > 10 µM
- Ki [2]: > 10 µM

Structure (SMILES): C[N+](C)(C)CC#CCOC(=O)Nc1cccc(Cl)c1.[Cl-]
- EC50 [9]: 0.398 µM
- Intrinsic activity (Oryctolagus cuniculus): 1
- pKd [14]: 7.2

Structure (SMILES): C[N+]12CCC(CC1)/C(=N/OCC#CCOc1ccon1)C2.[I-]
- EC50 [3]: 3.55 µM
- EC50 [9]: 4.27 µM
- Intrinsic activity (Oryctolagus cuniculus): 0.9
- Intrinsic activity [5]: 0.7
- Ki [1]: > 10 µM
- Kd [6]: 9.33 µM
- Ki [2]: > 10 µM
- EC50 [13]: > 100 µM
- pKd [14]: 3.82

Structure (SMILES): C[N+]1(CC#CCOC2=NOCC2)CCCCC1.[I-]
- EC50 [3]: 0.269 µM
- Ki [8]: 1.68 µM
- EC50 [9]: 0.794 µM
- Ki [10]: 4.74 µM
- Intrinsic activity (Oryctolagus cuniculus): 0.4
- Intrinsic activity [5]: 1
- Ki [1]: 4.12 µM
- Kd [6]: 0.295 µM
- pKd [11]: 6.74
- Ki [12]: 7.37 µM
- Ki [2]: 0.219 µM
- Intrinsic activity (Cavia porcellus): 1
- EC50 [13]: 0.0457 µM
- pKd [14]: 6.51

Structure (SMILES): CC(C[N+](C)(C)C)OC(N)=O (configuration not stated) [BETHANECHOL]
- EC50 [3]: 0.427 µM
- Intrinsic activity [5]: 1
- Kd [6]: 12.6 µM
- pKd [11]: 5.37
- Intrinsic activity (Cavia porcellus): 1
- EC50 [13]: 0.646 µM

Structure (SMILES): O=C(O)C(=O)O.O=C1CCON1CC#CCN1CCCCC1
- Ki [8]: 0.792 µM
- pKb [4]: 6.45
- Ki [10]: 0.537 µM
- Intrinsic activity (Oryctolagus cuniculus): 0
- Intrinsic activity [5]: 0
- Ki [1]: 0.544 µM
- pKb [7]: 5.94
- Ki [12]: 0.819 µM
- pKb [15]: 5.55
- Ki [2]: 0.04 µM
- Intrinsic activity (Cavia porcellus): 0.2

Structure (SMILES): C[N+]1(CC#CCOC2=NOCC2)CCc2ccccc21 (configuration not stated)
- Ki [8]: > 10 µM
- Ki [10]: 5.54 µM
- Ki [1]: > 10 µM
- Ki [12]: > 10 µM
- Ki [2]: 4.1 µM

Structure (SMILES): C[N+]1(CC#CCN2OCCC2=O)CCc2ccccc21 (configuration not stated)
- Ki [1]: > 10 µM
- Ki [2]: > 10 µM
